Measurements: ChEMBL document CHEMBL1287651, “Synthesis and in vitro antibacterial activity of fluoroquinolone derivatives containing 3-(N'-alkoxycarbamimidoyl)-4-(alkoxyimino) pyrrolidines” (2010)
≈ marks a conversion by molar mass, not a printed value.

Legend:
Format in all cases: functional
Staphylococcus aureus [1] = experiment: Antibacterial activity against Staphylococcus aureus ATCC […] after 18 to 24 hrs by twofold serial dilution method
How it was run: (§1)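 MIC determined by the standard twofold serial dilution method on agar media, screening against Gram-positive and Gram-negative strains. Levofloxacin and gemifloxacin were run alongside as reference drugs.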

Staphylococcus aureus [2] = experiment: Antibacterial activity against methicillin-resistant Staphylococcus aureus 08-1 after 18 to 24 hrs by twofold serial dilution method
How it was run: (§2)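 Standard twofold serial agar dilution method on agar media for MIC determination. Screened against representative Gram-positive and Gram-negative strains. Levofloxacin and GMFX served as control drugs.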

Staphylococcus aureus [3] = experiment: Antibacterial activity against methicillin-sensitive Staphylococcus aureus 08-2 after 18 to 24 hrs by twofold serial dilution method; how it was run: as §2
[4] = tested on: Staphylococcus epidermidis; experiment: Antibacterial activity against methicillin-resistant Staphylococcus epidermidis 09-2 after 18 to 24 hrs by twofold serial dilution method; how it was run: as §2
[5] = tested on: Staphylococcus epidermidis; experiment: Antibacterial activity against methicillin-resistant Staphylococcus epidermidis 09-3 after 18 to 24 hrs by twofold serial dilution method; how it was run: as §2
[6] = tested on: Staphylococcus epidermidis; experiment: Antibacterial activity against methicillin-resistant Staphylococcus epidermidis 09-4 after 18 to 24 hrs by twofold serial dilution method; how it was run: as §2
[7] = tested on: Staphylococcus epidermidis; experiment: Antibacterial activity against methicillin-sensitive Staphylococcus epidermidis 09-3 after 18 to 24 hrs by twofold serial dilution method; how it was run: as §2
[8] = tested on: Staphylococcus epidermidis; experiment: Antibacterial activity against methicillin-sensitive Staphylococcus epidermidis 09-6 after 18 to 24 hrs by twofold serial dilution method; how it was run: as §2
Streptococcus pneumoniae [9] = experiment: Antibacterial activity against Streptococcus pneumoniae 08-2 after 18 to 24 hrs by twofold serial dilution method; how it was run: as §1
Streptococcus pneumoniae [10] = experiment: Antibacterial activity against Streptococcus pneumoniae 08-4 after 18 to 24 hrs by twofold serial dilution method; how it was run: as §1
Enterococcus faecium [11] = experiment: Antibacterial activity against Enterococcus faecium 08-2 after 18 to 24 hrs by twofold serial dilution method; how it was run: as §1
Enterococcus faecium [12] = experiment: Antibacterial activity against Enterococcus faecium 08-7 after 18 to 24 hrs by twofold serial dilution method; how it was run: as §1
Enterococcus faecalis [13] = experiment: Antibacterial activity against Enterococcus faecalis 08-10 after 18 to 24 hrs by twofold serial dilution method; how it was run: as §1
Enterococcus faecalis [14] = experiment: Antibacterial activity against Enterococcus faecalis 08-12 after 18 to 24 hrs by twofold serial dilution method; how it was run: as §1
Escherichia coli [15] = experiment: Antibacterial activity against Escherichia coli ATCC 25922 after 18 to 24 hrs by twofold serial dilution method; how it was run: as §1
Escherichia coli [16] = experiment: Antibacterial activity against Escherichia coli 08-21 after 18 to 24 hrs by twofold serial dilution method; how it was run: as §1
Escherichia coli [17] = experiment: Antibacterial activity against Escherichia coli 08-22 after 18 to 24 hrs by twofold serial dilution method; how it was run: as §1
Klebsiella pneumoniae [18] = experiment: Antibacterial activity against Klebsiella pneumoniae 09-21 after 18 to 24 hrs by twofold serial dilution method; how it was run: as §1
Klebsiella pneumoniae [19] = experiment: Antibacterial activity against Klebsiella pneumoniae 09-22 after 18 to 24 hrs by twofold serial dilution method; how it was run: as §1
Klebsiella pneumoniae [20] = experiment: Antibacterial activity against Klebsiella pneumoniae 09-23 after 18 to 24 hrs by twofold serial dilution method; how it was run: as §1
Pseudomonas aeruginosa [21] = experiment: Antibacterial activity against Pseudomonas aeruginosa ATCC 27853 after 18 to 24 hrs by twofold serial dilution method; how it was run: as §1
Pseudomonas aeruginosa [22] = experiment: Antibacterial activity against Pseudomonas aeruginosa 09-32 after 18 to 24 hrs by twofold serial dilution method; how it was run: as §1
Pseudomonas aeruginosa [23] = experiment: Antibacterial activity against Pseudomonas aeruginosa 09-33 after 18 to 24 hrs by twofold serial dilution method; how it was run: as §1
Pseudomonas aeruginosa [24] = experiment: Antibacterial activity against Pseudomonas aeruginosa 09-34 after 18 to 24 hrs by twofold serial dilution method; how it was run: as §1
Pseudomonas aeruginosa [25] = experiment: Antibacterial activity against Pseudomonas aeruginosa 09-35 after 18 to 24 hrs by twofold serial dilution method; how it was run: as §1

SMILES | MIC (Staphylococcus aureus [1]) [µg/mL] | MIC (Staphylococcus aureus [2]) [µg/mL] | MIC (Staphylococcus aureus [3]) [µg/mL] | MIC [4] [µg/mL] | MIC [5] [µg/mL] | MIC [6] [µg/mL] | MIC [7] [µg/mL] | MIC [8] [µg/mL] | MIC (Streptococcus pneumoniae [9]) [µg/mL] | MIC (Streptococcus pneumoniae [10]) [µg/mL] | MIC (Enterococcus faecium [11]) [µg/mL] | MIC (Enterococcus faecium [12]) [µg/mL] | MIC (Enterococcus faecalis [13]) [µg/mL] | MIC (Enterococcus faecalis [14]) [µg/mL] | MIC (Escherichia coli [15]) [µg/mL] | MIC (Escherichia coli [16]) [µg/mL] | MIC (Escherichia coli [17]) [µg/mL] | MIC (Klebsiella pneumoniae [18]) [µg/mL] | MIC (Klebsiella pneumoniae [19]) [µg/mL] | MIC (Klebsiella pneumoniae [20]) [µg/mL] | other results
CO/N=C1\CN(c2c(F)cc3c(=O)c(C(=O)O)cn(C4CC4)c3c2F)CC1/C(N)=N\OC (stereo not given) | 0.125 (≈ 0.278 µM) | 0.25 (≈ 0.556 µM) | 0.25 (≈ 0.556 µM) | 0.125 (≈ 0.278 µM) | 0.25 (≈ 0.556 µM) | 0.25 (≈ 0.556 µM) | 0.125 (≈ 0.278 µM) | 0.25 (≈ 0.556 µM) | 16 (≈ 35.6 µM) | 4 (≈ 8.9 µM) | > 128 | 64 (≈ 142 µM) | > 128 | > 128 | 128 (≈ 285 µM) | > 128 | > 128 | > 128 | 0.25 (≈ 0.556 µM) | > 128 | MIC (Pseudomonas aeruginosa [21]): 4 µg/mL (≈ 8.9 µM); MIC (Pseudomonas aeruginosa [22]): 8 µg/mL (≈ 17.8 µM); MIC (Pseudomonas aeruginosa [23]): > 128 µg/mL; MIC (Pseudomonas aeruginosa [24]): > 128 µg/mL; MIC (Pseudomonas aeruginosa [25]): 8 µg/mL (≈ 17.8 µM)
CO/N=C1\CN(c2c(F)cc3c(=O)c(C(=O)O)cn(C4CC4)c3c2OC)CC1/C(N)=N\O (stereo not given) | 0.25 (≈ 0.559 µM) | 0.25 (≈ 0.559 µM) | 0.25 (≈ 0.559 µM) | 0.5 (≈ 1.12 µM) | 0.25 (≈ 0.559 µM) | 0.25 (≈ 0.559 µM) | 0.25 (≈ 0.559 µM) | 0.25 (≈ 0.559 µM) | 4 (≈ 8.94 µM) | 4 (≈ 8.94 µM) | > 128 | > 128 | > 128 | > 128 | > 128 | > 128 | > 128 | > 128 | 1 (≈ 2.24 µM) | > 128 | MIC (Pseudomonas aeruginosa [21]): 16 µg/mL (≈ 35.8 µM); MIC (Pseudomonas aeruginosa [22]): 32 µg/mL (≈ 71.5 µM); MIC (Pseudomonas aeruginosa [23]): > 128 µg/mL; MIC (Pseudomonas aeruginosa [24]): > 128 µg/mL; MIC (Pseudomonas aeruginosa [25]): 32 µg/mL (≈ 71.5 µM)
CCO/N=C1\CN(c2c(F)cc3c(=O)c(C(=O)O)cn(C4CC4)c3c2OC(F)F)CC1/C(N)=N\O (stereo not given) | 0.5 (≈ 1.01 µM) | 0.25 (≈ 0.503 µM) | 1 (≈ 2.01 µM) | 1 (≈ 2.01 µM) | 1 (≈ 2.01 µM) | 1 (≈ 2.01 µM) | 1 (≈ 2.01 µM) | 0.25 (≈ 0.503 µM) | 8 (≈ 16.1 µM) | 8 (≈ 16.1 µM) | > 128 | > 128 | > 128 | > 128 | 128 (≈ 257 µM) | > 128 | > 128 | > 128 | 8 (≈ 16.1 µM) | > 128 | MIC (Pseudomonas aeruginosa [21]): 128 µg/mL (≈ 257 µM); MIC (Pseudomonas aeruginosa [22]): 128 µg/mL (≈ 257 µM); MIC (Pseudomonas aeruginosa [23]): > 128 µg/mL; MIC (Pseudomonas aeruginosa [24]): > 128 µg/mL; MIC (Pseudomonas aeruginosa [25]): 128 µg/mL (≈ 257 µM)
CCO/N=C1\CN(c2c(F)cc3c(=O)c(C(=O)O)cn(CCF)c3c2F)CC1/C(N)=N\O (stereo not given) | 0.5 (≈ 1.1 µM) | 0.5 (≈ 1.1 µM) | 0.5 (≈ 1.1 µM) | 4 (≈ 8.78 µM) | 0.5 (≈ 1.1 µM) | 0.5 (≈ 1.1 µM) | 0.5 (≈ 1.1 µM) | 0.5 (≈ 1.1 µM) | 4 (≈ 8.78 µM) | 0.5 (≈ 1.1 µM) | > 128 | > 128 | 4 (≈ 8.78 µM) | > 128 | 128 (≈ 281 µM) | > 128 | > 128 | > 128 | 4 (≈ 8.78 µM) | > 128 | MIC (Pseudomonas aeruginosa [21]): 8 µg/mL (≈ 17.6 µM); MIC (Pseudomonas aeruginosa [22]): 16 µg/mL (≈ 35.1 µM); MIC (Pseudomonas aeruginosa [23]): > 128 µg/mL; MIC (Pseudomonas aeruginosa [24]): > 128 µg/mL; MIC (Pseudomonas aeruginosa [25]): 16 µg/mL (≈ 35.1 µM)
